{"data": "Measured values of several laboratories", "SMUG1": "SMUG1 (Homo sapiens, UniProt Q53HV7)", "BRAF": "Serine/threonine-protein kinase B-raf (BRAF, Homo sapiens, UniProt P15056)", "SMARCA2 bromodomain": "SWI/SNF-related matrix-associated actin-dependent regulator of chromatin subfamily A member 2, bromodomain (SMARCA2, Homo sapiens, UniProt P51531)", "ELANE": "Neutrophil elastase (ELANE, Homo sapiens, UniProt P08246)", "Ephx2": "Bifunctional epoxide hydrolase 2 (Ephx2, Mus musculus, UniProt P34914)", "MAPK8": "Mitogen-activated protein kinase 8 (MAPK8, Homo sapiens, UniProt P45983)", "AVPR2": "Vasopressin V2 receptor (AVPR2, Homo sapiens, UniProt P30518)", "BACE1": "Beta-secretase 1 (BACE1, Homo sapiens, UniProt P56817)", "Delta-aminolevulinic acid dehydratase C162A/K59N": "Delta-aminolevulinic acid dehydratase (Homo sapiens, UniProt P13716, C162A/K59N)", "ROS1": "Proto-oncogene tyrosine-protein kinase ROS (ROS1, Homo sapiens, UniProt P08922)", "RXFP3": "Relaxin-3 receptor 1 (RXFP3, Homo sapiens, UniProt Q9NSD7)", "note": "Protocols differ between the studies behind these lines."}
{"Structure (SMILES)": "COc1cc(NC(=O)N2CCC(n3c(=O)[nH]c4c(Br)cccc43)CC2)ccc1C", "target": "SMUG1", "test": "enzyme activity, inhibitor", "IC50 [µM]": "> 100"}
{"Structure (SMILES)": "Nc1ncc(-c2nc(N3CCOCC3)nc(N3[C@@H]4CC[C@H]3COC4)n2)c(C(F)F)n1", "target": "Serine/threonine-protein kinase mTOR (MTOR, Homo sapiens, UniProt P42345)", "test": "ligand displacement, TR-FRET", "IC50 [µM]": 0.0213}
{"Structure (SMILES)": "CC(C)(C)n1nc(-c2cnc3cc(OC4CC4)ccc3c2)c(C(N)=O)c1N", "target": "BRAF", "test": "cell-free assay", "IC50 [µM]": "> 10"}
{"Structure (SMILES)": "Cc1ncsc1-c1ccc(CNC(=O)[C@@H]2C[C@H](O)CN2C(=O)[C@@H](NC(=O)C2(F)CC2)C(C)(C)C)c(OCCc2ccc(CN3CCN(c4cc(-c5ccccc5O)nnc4N)CC3)cc2)c1", "target": "SMARCA2 bromodomain", "test": "ligand displacement, TR-FRET", "IC50 [µM]": 1.3}
{"Structure (SMILES)": "Cc1cccc(C(=O)n2nc(Cl)c(=O)c3ccccc32)c1", "target": "ELANE", "test": "enzyme activity, inhibitor, fluorescence", "IC50 [µM]": 0.97}
{"Structure (SMILES)": "O=C(Nc1ccn(Cc2ccc(O)cc2C(F)(F)F)n1)c1c(F)cccc1F", "target": "Short transient receptor potential channel 6 (TRPC6, Homo sapiens, UniProt Q9Y210)", "test": "ion current, inhibitor", "IC50 [µM]": "> 10"}
{"Structure (SMILES)": "CC(=O)N[C@H]1CSSC[C@@H](C(=O)N[C@@H](Cc2c[nH]c3ccccc23)C(N)=O)NC(=O)[C@@H](Cc2ccccc2)NC(=O)[C@H](CCCNC(=N)N)NC1=O", "target": "Melanocortin receptor 3 (MC3R, Homo sapiens, UniProt P41968)", "test": "ligand displacement, radioligand", "IC50 [µM]": 0.42}
{"Structure (SMILES)": "CCOC(=O)c1nn(C(=O)c2cccc(C)c2)c2ccccc2c1=O", "target": "ELANE", "test": "enzyme activity, inhibitor, fluorescence", "IC50 [µM]": 0.21}
{"Structure (SMILES)": "CC(C)C[C@H](NC(=O)[C@H](Cc1ccccc1)NC(=O)[C@@H](N)Cc1ccc(O)cc1)C(=O)N[C@@H](Cc1ccccc1)C(=O)N[C@@H](CCCNC(=N)N)C(=O)N1CCC[C@H]1C(=O)N[C@@H](CCCNC(=N)N)C(=O)N[C@@H](CC(N)=O)C(N)=O", "target": "Neuromedin-U receptor 2 (Mus musculus, UniProt Q8BZ39)", "test": "ligand displacement, radioligand", "conditions": "cell membranes", "IC50 [µM]": "9e-05"}
{"Structure (SMILES)": "Cc1ncsc1-c1ccc(CNC(=O)[C@@H]2C[C@@H](O)CN2C(=O)[C@@H](NC(=O)C2(F)CC2)C(C)(C)C)c(OCCOCCOCCN2CCN(c3cc(-c4ccccc4O)nnc3N)CC2)c1", "target": "SMARCA2 bromodomain", "test": "ligand displacement, TR-FRET", "IC50 [µM]": 2.4}
{"Structure (SMILES)": "Cc1cc(Nc2cc(CN3CCOCC3)c3nc(C)c(Cc4ccc(Cl)cc4F)n3n2)n[nH]1", "target": "Muscle, skeletal receptor tyrosine-protein kinase (MUSK, Homo sapiens, UniProt O15146)", "test": "enzyme activity, inhibitor, TR-FRET", "IC50 [µM]": 0.147}
{"Structure (SMILES)": "CC(O)C(C)C(=O)N1CCC(NC(=O)Nc2ccc(OC(F)(F)F)c(F)c2)CC1 (stereo not drawn)", "target": "Ephx2", "test": "enzyme activity, inhibitor", "IC50 [µM]": 0.0022}
{"Structure (SMILES)": "COc1ccc2c(Oc3ccc4c(C(=O)Nc5ccccc5N)cccc4c3)ccnc2c1", "target": "MAPK8", "test": "enzyme activity, inhibitor", "IC50 [µM]": "> 0.5"}
{"Structure (SMILES)": "O=C(N/N=C/CN1CCCCC1)Nc1cc2c(Nc3ccc(F)c(Cl)c3)ncnc2cc1O[C@H]1CCOC1", "target": "Epidermal growth factor receptor (EGFR, Homo sapiens, UniProt P00533, L858R/T790M)", "test": "enzyme activity, inhibitor", "IC50 [µM]": 0.0086}
{"Structure (SMILES)": "COc1ccc2c(c1OCc1ccc(OC(F)(F)F)cc1)C[C@@H](C(=O)O)N(c1nc3ccc(F)cc3o1)C2", "target": "Type-1 angiotensin II receptor (AGTR1, Homo sapiens, UniProt P30556)", "test": "ligand displacement", "IC50 [µM]": "> 10"}
{"Structure (SMILES)": "Oc1c2ccccc2c2c3c(cccc13)N=N2", "target": "Non-receptor tyrosine-protein kinase TYK2 (TYK2, Homo sapiens, UniProt P29597)", "test": "enzyme activity, inhibitor", "IC50 [µM]": 0.44}
{"Structure (SMILES)": "NCCCC[C@H](NC(=O)[C@@H]1CCCN1C(=O)[C@@H]1CSSC[C@H](NC(=O)CNC(=O)CNC(=O)CN)C(=O)N[C@@H](Cc2ccc(O)cc2)C(=O)N[C@@H](Cc2ccccc2)C(=O)N[C@@H](CCC(N)=O)C(=O)N[C@@H](CC(N)=O)C(=O)N1)C(=O)NCC(N)=O", "target": "AVPR2", "test": "ligand displacement, radioligand", "conditions": "cell membranes", "IC50 [µM]": 9.6}
{"Structure (SMILES)": "CCN1CCN(c2c(Cl)cccc2NC(=O)c2ccc(Br)o2)CC1", "target": "MAPK8", "test": "enzyme activity, inhibitor, TR-FRET", "IC50 [µM]": 0.49}
{"Structure (SMILES)": "O=C(O)C1=CC(=C(c2ccc(O)c(C(=O)O)c2)c2ccc(O)c(C(=O)O)c2)C=CC1=O", "target": "DNA polymerase iota (Homo sapiens, UniProt Q9UNA4)", "test": "enzyme activity, inhibitor", "IC50 [µM]": 0.099}
{"Structure (SMILES)": "CCC(C)n1ncn(-c2ccc(N3CCN(c4ccc(OCC5COC(Cn6cncn6)(c6ccc(Cl)cc6Cl)O5)cc4)CC3)cc2)c1=O (stereo not drawn)", "target": "AVPR2", "test": "calcium signal, antagonist", "IC50 [µM]": 31.1}
{"Structure (SMILES)": "Cc1ccc(COc2ccc3c(c2)NC(=C(C#N)C(=O)c2ccc(Cl)cc2Cl)NC3=O)cc1", "target": "Cytoplasmic dynein 2 heavy chain 1 (DYNC2H1, Homo sapiens, UniProt Q8NCM8)", "test": "ATPase activity, inhibitor", "IC50 [µM]": 11}
{"Structure (SMILES)": "CC(C)(O)C1Cc2c(cc3occ(-c4ccc(O)cc4)c(=O)c3c2O)O1 (stereo not drawn)", "target": "BACE1", "test": "enzyme activity, inhibitor", "IC50 [µM]": "> 90"}
{"Structure (SMILES)": "CNc1nc(C)nc(N[C@H]2CCC[C@@H](C(=O)NCc3ccc(C#N)cc3C(F)(F)F)C2)n1", "target": "Ephx2", "test": "enzyme activity, inhibitor", "IC50 [µM]": 0.004}
{"Structure (SMILES)": "O=C(Nc1ccc(Br)cc1)N1CCC(n2c(=O)[nH]c3c(Br)cccc32)CC1", "target": "SMUG1", "test": "enzyme activity, inhibitor", "IC50 [µM]": "> 100"}
{"Structure (SMILES)": "NC(=O)N/N=C/c1ccc([N+](=O)[O-])o1", "target": "Delta-aminolevulinic acid dehydratase C162A/K59N", "test": "enzyme activity, inhibitor, absorbance", "conditions": "pH 8, with preincubation", "IC50 [µM]": 2.1}
{"Structure (SMILES)": "C=CC(=O)Nc1cc(Nc2nccc(Nc3cc(Cl)c(F)cc3C(C)(C)O)n2)c(OC)cc1N1CC[C@@H](N(C)C)C1", "target": "ROS1", "test": "enzyme activity, inhibitor", "conditions": "with preincubation", "IC50 [µM]": 0.937}
{"Structure (SMILES)": "CN1CCN(c2ccc(Nc3ncc4cc(C#N)c(=O)n(C5CCCC5)c4n3)cc2)CC1", "target": "ROS1", "test": "enzyme activity, inhibitor", "IC50 [µM]": 2.25}
{"Structure (SMILES)": "CCCCn1c(Sc2ccc(Cl)cc2Cl)nc2c(N)ncnc21", "target": "Endoplasmin (HSP90B1, Canis lupus familiaris, UniProt P41148)", "test": "ligand displacement, FP", "IC50 [µM]": 0.8}
{"Structure (SMILES)": "COc1ccc2c(c1)OC1Oc3cc(O)c(CC=C(C)C)c(O)c3C(=O)C21O (stereo not drawn)", "target": "BACE1", "test": "enzyme activity, inhibitor", "IC50 [µM]": 91}
{"Structure (SMILES)": "O=C(Nc1ccc(-c2nc(-c3ccc(F)cc3)no2)cc1)C1CC(=O)N(Cc2cccnc2)C1 (stereo not drawn)", "target": "RXFP3", "test": "cAMP, antagonist, TR-FRET", "IC50 [µM]": 2.67}
{"Structure (SMILES)": "C=CC(=O)Nc1cc(Nc2nccc(-c3cn(C4CC4)c4ccccc34)n2)c(OC)cc1N(C)CCN(C)C", "target": "Epidermal growth factor receptor (EGFR, Homo sapiens, UniProt P00533, D761Y)", "test": "enzyme activity, inhibitor, TR-FRET", "IC50 [µM]": 0.00084}
{"Structure (SMILES)": "O=C(Nc1ccc(-c2nc(-c3ccc(Br)cc3)no2)cc1)C1CC(=O)N(Cc2cccnc2)C1 (stereo not drawn)", "target": "RXFP3", "test": "cAMP, antagonist, TR-FRET", "IC50 [µM]": 3.08}
{"Structure (SMILES)": "CC(C)C[C@H](NC(=O)[C@@H]1COCCCCCCCC(=O)N2CCC[C@H]2C(=O)N1)C(=O)[C@@]1(C)CO1", "target": "Proteasome Macropain subunit MB1 (PSMB5, Homo sapiens, UniProt P28074)", "test": "enzyme activity, inhibitor, fluorescence", "IC50 [µM]": "> 10"}
{"Structure (SMILES)": "CC(C)c1cc(NC(=O)Nc2ccc(F)c(F)c2)n(-c2ccccc2)n1", "target": "Kir3.1/Kir3.2 (Homo sapiens, UniProt P48051+P48549)", "test": "ion flux, inhibitor", "IC50 [µM]": 2.5}
{"Structure (SMILES)": "NC1=NCC(c2cccc3ccccc23)OC1 (stereo not drawn)", "target": "BACE1", "test": "enzyme activity, inhibitor, FRET", "conditions": "pH 5", "IC50 [µM]": 1100}
{"Structure (SMILES)": "C=C(Cl)C(=O)Nc1cc(Nc2nc(Nc3cnn(C)c3)c3sccc3n2)c(OC)cc1N1CCN(C)CC1", "target": "Epidermal growth factor receptor (EGFR, Homo sapiens, UniProt P00533, C797S/L858R/T790M)", "test": "enzyme activity, inhibitor, ELISA", "IC50 [µM]": "> 1"}
{"Structure (SMILES)": "CCCS(=O)(=O)Nc1ccc(F)c(C(=O)c2c[nH]c3ncc(-c4ccc(CNC(=O)COCC(=O)NCc5ccc(-c6cnc7[nH]cc(C(=O)c8c(F)ccc(NS(=O)(=O)CCC)c8F)c7c6)cc5)cc4)cc23)c1F", "target": "Serine/threonine-protein kinase B-raf (BRAF, Homo sapiens, UniProt P15056, V600E)", "test": "enzyme activity, inhibitor, ELISA", "IC50 [µM]": "~0.056"}
{"Structure (SMILES)": "CCOC(=O)c1nn(C(=O)C2CC2)c2ccccc2c1=O", "target": "ELANE", "test": "enzyme activity, inhibitor, fluorescence", "IC50 [µM]": 0.58}
{"Structure (SMILES)": "O=C(O)c1cccnc1Nc1cccc(C(F)(F)F)c1", "target": "Delta-aminolevulinic acid dehydratase C162A/K59N", "test": "enzyme activity, inhibitor, absorbance", "conditions": "pH 8, with preincubation", "IC50 [µM]": 13}
{"Structure (SMILES)": "Cc1cccc(-c2noc(-c3ccc(NC(=O)C4CC(=O)N(Cc5cccnc5)C4)cc3)n2)c1 (stereo not drawn)", "target": "RXFP3", "test": "cAMP, antagonist, TR-FRET", "IC50 [µM]": 4.04}
{"Structure (SMILES)": "COc1cc(NC(=O)N2CCC(n3c(=O)[nH]c4c(Br)cccc43)CC2)ccc1Cl", "target": "SMUG1", "test": "enzyme activity, inhibitor", "IC50 [µM]": "> 100"}
{"Structure (SMILES)": "O=C(O)Cc1ccccc1Nc1c(Cl)cccc1Cl", "target": "Delta-aminolevulinic acid dehydratase C162A/K59N", "test": "enzyme activity, inhibitor, absorbance", "conditions": "pH 8, with preincubation", "IC50 [µM]": 9}
{"Structure (SMILES)": "Oc1ccc(-c2nc(-c3ccncc3)c(-c3ccc(F)cc3)[nH]2)cc1", "target": "BRAF", "test": "cell-free assay, inhibitor", "IC50 [µM]": 1.13}
{"Structure (SMILES)": "O=C(O)c1ccccc1Nc1cccc(C(F)(F)F)c1", "target": "Delta-aminolevulinic acid dehydratase C162A/K59N", "test": "enzyme activity, inhibitor, absorbance", "conditions": "pH 8, with preincubation", "IC50 [µM]": 2.5}
{"Structure (SMILES)": "Cc1cccc(C(=O)n2ncc(=O)c3ccccc32)c1", "target": "ELANE", "test": "enzyme activity, inhibitor, fluorescence", "IC50 [µM]": 0.056}
